# Published values pooled from the literature.
# Lines come from different studies, so protocols differ.
# Target: Serine/threonine-protein kinase tousled-like 2 (TLK2, Homo sapiens, UniProt Q86UE8)
SMILES,read-out,action,method,concentration,endpoint,result
CN(C)c1ncnc(-c2ccc3nc(Nc4cc(CN5CCN(C(=O)CC(F)(F)F)CC5)ccn4)[nH]c3c2)c1Cl,cell-free assay,,competition with immobilised ligand,1 µM,remaining binding,100%
COc1cc(Nc2c(C#N)cnc3cc(OCCCN4CCN(C)CC4)c(OC)cc23)c(Cl)cc1Cl,cell-free assay,,,0.5 µM,remaining signal,92.2%
CCCS(=O)(=O)Nc1ccc(F)c(C(=O)c2c[nH]c3ncc(-c4ccc(Cl)cc4)cc23)c1F,enzyme activity,inhibitor,,1 µM,inhibition,< 10%
C[C@@H](c1cccc(C#N)c1)n1cc(Cl)cc(C(N)=O)c1=N,cell-free assay,,competition with immobilised ligand,1 µM,remaining binding,100%
Cc1sc(C(=O)NC2COC2)cc1-n1cc(NC(=O)Nc2c(F)cccc2Cl)cn1,enzyme activity,inhibitor,,10 µM,remaining activity,97.2%
CCCOc1ccc([C@H]2[C@H](C(=O)O)[C@@H](c3ccc4c(c3)OCO4)CN2CC(=O)Nc2c(CC)cccc2CC)cc1,cell-free assay,,competition with immobilised ligand,1 µM,remaining binding,94%
Cc1ccc(NC(=O)c2ccc(C)c(C(F)(F)F)c2)cc1C#Cc1nn(C2CCC(O)CC2)c2ncnc(N)c12 (stereo not drawn),cell-free assay,,,10 µM,remaining signal,93%
COc1ccc2cc(OCC3(C(=O)O)CN(C(=O)c4ccc(F)cc4)C3)ccc2c1,cell-free assay,,competition with immobilised ligand,1 µM,remaining binding,100%
Oc1cccc(-c2nc(N3CCOCC3)c3oc4ncccc4c3n2)c1,cell-free assay,,,0.5 µM,remaining signal,102%
O=C(Nc1cnn(-c2csc(C(=O)NC3COC3)c2)c1)Nc1ccccc1Cl,enzyme activity,inhibitor,,5 µM,remaining activity,99.1%
CNC(=O)c1cc(Oc2ccc(NC(=O)Nc3ccc(Cl)c(C(F)(F)F)c3)cc2)ccn1,enzyme activity,inhibitor,,10 µM,inhibition,-1%
CC(C)(C)c1nc2c(s1)c1nc(N)ncc1c1ccc(NS(=O)(=O)c3c(F)cccc3F)c(F)c12,enzyme activity,inhibitor,radiometric,1 µM,remaining activity,109%
CCC(=O)N[C@@H]1CC[C@H](C(=O)N(C)c2ccc(-c3nc4ccccc4o3)cc2)C1,cell-free assay,,competition with immobilised ligand,1 µM,remaining binding,100%
CC(C)(O)[C@H]1CC[C@H](Nc2ccc3ncc(-c4cccc(C(F)(F)F)c4)n3n2)CC1,enzyme activity,inhibitor,,1 µM,remaining activity,103%
c1ccc(CNc2nc(N3CCOc4ccccc43)nc3c2CCCC3)cc1,target engagement in cells,inhibitor,chemoproteomics,20 mM,inhibition,-6.8%
Cc1cnc(NC2CCOCC2)nc1-n1cnc(C(=O)NC(CN)c2cc(F)cc(Cl)c2)c1 (stereo not drawn),enzyme activity,inhibitor,radiometric,1 µM,remaining activity,100%
C[S+]([O-])c1ccc(-c2nc(-c3ccncc3)c(-c3ccc(F)cc3)[nH]2)cc1 (stereo not drawn),cell-free assay,,,0.5 µM,remaining signal,96.5%
CCN(CC)c1ccc(C2=NNC(=O)CC2C)cc1[N+](=O)[O-] (stereo not drawn),enzyme activity,inhibitor,,10 µM,remaining activity,82%
CNC(=O)Nc1ccc2c(c1)CC[C@@]21OC(=O)N(CC(=O)N(Cc2ccc(F)cc2)[C@@H](C)C(F)(F)F)C1=O,cell-free assay,,competition with immobilised ligand,1 µM,remaining binding,100%
O=C1Nc2ccc(Cl)cc2C1=Cc1cc(Cl)c(O)c(Cl)c1,cell-free assay,,,0.5 µM,remaining signal,105%
Cc1cc(NC(=O)c2cccc3cc(-c4cccc5[nH]nc(N)c45)ccc23)ccc1F,enzyme activity,inhibitor,,0.1 µM,activity vs control,100%
